According to ChEMBL document CHEMBL4257453, “Identification of karanjin isolated from the Indian beech tree as a potent CYP1 enzyme inhibitor with cellular efficacy via screening of a natural product repository” (Medchemcomm, 2018):

Experiments:
CYP1A1 [1] = biological target: T1, CYP1A1 (Homo sapiens, UniProt P04798); assay: Inhibition of recombinant human CYP1A1 expressed in baker's yeast-derived microsomes (Sacchrosomes) at 10 uM using 7-ethoxyresorufin substrate by EROD assay relative to control; details: probe 7-ethoxyresorufin
T1 sequence (P04798 whole entry): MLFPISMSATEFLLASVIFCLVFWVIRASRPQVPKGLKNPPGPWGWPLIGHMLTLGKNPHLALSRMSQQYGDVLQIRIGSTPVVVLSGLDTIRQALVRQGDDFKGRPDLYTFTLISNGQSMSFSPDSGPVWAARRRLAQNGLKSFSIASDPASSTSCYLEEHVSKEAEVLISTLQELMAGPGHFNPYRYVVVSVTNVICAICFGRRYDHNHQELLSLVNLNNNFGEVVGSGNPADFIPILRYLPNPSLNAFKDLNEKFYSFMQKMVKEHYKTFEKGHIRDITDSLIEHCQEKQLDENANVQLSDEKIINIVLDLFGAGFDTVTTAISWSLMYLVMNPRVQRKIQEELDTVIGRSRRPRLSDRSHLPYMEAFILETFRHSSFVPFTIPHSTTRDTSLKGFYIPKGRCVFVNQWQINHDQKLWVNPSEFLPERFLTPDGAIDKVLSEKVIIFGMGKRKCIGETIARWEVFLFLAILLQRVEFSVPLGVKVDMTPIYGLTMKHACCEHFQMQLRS
Procedure, shortened: (§1)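 Yeast microsomes carrying recombinant CYP (Sacchrosomes). Substrates per isoform are 7-ethoxyresorufin, 3-cyano-7-ethoxycoumarin, EOMCC or dibenzylfluorescein, read as endpoint fluorescence. Background from compound-only wells without enzyme is subtracted. Independent triplicate runs; α-naphthoflavone positive control.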

CYP1A1 [2] = biological target: T1, CYP1A1; assay: Inhibition of human recombinant CYP1A1 expressed in HEK293 cells at 10 uM using 7-ethoxyresorufin substrate preincubated for 30 mins followed by substrate addition and measured after 60 mins by fluorescence assay relative to control; format: cell-based; details: HEK293 cells expressing human recombinant CYP1A1, probe 7-ethoxyresorufin
Procedure, shortened: (§2)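 HEK293 cells adapted to suspension and transiently transfected with pcDNA3.1 plasmids carrying the individual CYP; 100×10^3 cells per well in triplicate. […] Fluorogenic substrate is then added at 5 μM and fluorescence read for 60 min.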

Cytochrome P450 2C19 = Cytochrome P450 2C19 (Homo sapiens, UniProt P33261); assay: Inhibition of human recombinant CYP2C19 expressed in HEK293 cells using 3-cyano-7-ethoxycoumarin substrate substrate preincubated for 30 mins followed by substrate addition and measured after 60 mins by fluorescence assay relative to control; format: ADME, cell-based; procedure, shortened: as §2
Cytochrome P450 1A1 = biological target: T2, Cytochrome P450 1A1 (Homo sapiens, UniProt P04798); assay: Inhibition of human recombinant CYP1A1 expressed in HEK293 cells using 7-ethoxyresorufin substrate preincubated for 30 mins followed by substrate addition and measured after 60 mins by fluorescence assay relative to control; format: cell-based; procedure, shortened: as §2
T2 sequence (P04798 whole entry): T1 sequence (P04798 whole entry)

CYP1A2 = biological target: T3, CYP1A2 (Homo sapiens, UniProt P05177); assay: Inhibition of recombinant human CYP1A2 expressed in baker's yeast-derived microsomes (Sacchrosomes) at 10 uM using 3-cyano-7-ethoxycoumarin substrate by EROD assay relative to control; format: ADME; details: probe 3-cyano-7-ethoxycoumarin; procedure, shortened: as §1
T3 sequence (P05177 whole entry): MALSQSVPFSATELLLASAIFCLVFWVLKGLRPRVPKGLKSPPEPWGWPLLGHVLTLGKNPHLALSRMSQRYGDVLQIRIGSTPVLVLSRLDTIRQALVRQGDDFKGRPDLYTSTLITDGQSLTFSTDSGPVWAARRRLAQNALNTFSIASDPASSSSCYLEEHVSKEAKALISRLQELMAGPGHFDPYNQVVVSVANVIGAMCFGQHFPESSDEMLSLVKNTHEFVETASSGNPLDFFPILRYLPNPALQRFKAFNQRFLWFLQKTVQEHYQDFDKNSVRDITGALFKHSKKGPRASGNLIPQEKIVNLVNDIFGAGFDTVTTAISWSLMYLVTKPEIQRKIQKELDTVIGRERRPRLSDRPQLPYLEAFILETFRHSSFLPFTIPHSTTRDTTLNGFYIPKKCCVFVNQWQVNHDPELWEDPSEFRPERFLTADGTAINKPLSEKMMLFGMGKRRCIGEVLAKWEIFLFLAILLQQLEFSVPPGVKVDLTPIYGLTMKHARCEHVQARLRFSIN

CYP2C19 = CYP2C19 (Homo sapiens, UniProt P33261); assay: Inhibition of recombinant human CYP2C19 expressed in baker's yeast-derived microsomes (Sacchrosomes) at 10 uM using 3-cyano-7-ethoxycoumarin substrate by EROD assay relative to control; format: ADME; details: probe 3-cyano-7-ethoxycoumarin
Procedure, shortened: as §1, with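 “(Sacchrosomes). […]” for “(Sacchrosomes).”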

CYP1B1 = biological target: T4, CYP1B1 (Homo sapiens, UniProt Q16678); assay: Inhibition of recombinant human CYP1B1 expressed in baker's yeast-derived microsomes (Sacchrosomes) at 10 uM using 7-ethoxyresorufin substrate by EROD assay relative to control; format: ADME; details: probe 7-ethoxyresorufin
T4 sequence (Q16678 whole entry): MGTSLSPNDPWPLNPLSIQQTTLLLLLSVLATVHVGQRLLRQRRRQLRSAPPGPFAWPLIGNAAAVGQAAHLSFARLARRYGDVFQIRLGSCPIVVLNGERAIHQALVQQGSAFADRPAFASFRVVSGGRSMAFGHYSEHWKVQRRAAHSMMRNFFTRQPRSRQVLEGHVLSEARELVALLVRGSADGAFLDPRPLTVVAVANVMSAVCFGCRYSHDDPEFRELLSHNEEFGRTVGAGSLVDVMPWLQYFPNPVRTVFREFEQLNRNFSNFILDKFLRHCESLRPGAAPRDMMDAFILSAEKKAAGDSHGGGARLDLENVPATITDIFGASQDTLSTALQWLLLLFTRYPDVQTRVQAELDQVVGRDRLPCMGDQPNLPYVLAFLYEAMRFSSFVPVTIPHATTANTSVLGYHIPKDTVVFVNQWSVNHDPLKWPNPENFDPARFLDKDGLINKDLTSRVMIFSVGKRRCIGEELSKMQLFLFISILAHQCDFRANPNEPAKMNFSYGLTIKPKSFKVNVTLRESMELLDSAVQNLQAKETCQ
Procedure, shortened: as §1, with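 “(Sacchrosomes). […]” for “(Sacchrosomes).”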

Cytochrome P450 2D6 = Cytochrome P450 2D6 (Homo sapiens, UniProt P10635); assay: Inhibition of human recombinant CYP2D6 expressed in HEK293 cells using 7-ethoxy-methyloxy-3-cyanocoumarin substrate substrate preincubated for 30 mins followed by substrate addition and measured after 60 mins by fluorescence assay relative to control; format: ADME, cell-based; procedure, shortened: as §2
Cytochrome P450 1B1 = biological target: T5, Cytochrome P450 1B1 (Homo sapiens, UniProt Q16678); assay: Inhibition of human recombinant CYP1B1 expressed in HEK293 cells using 7-ethoxyresorufin substrate substrate preincubated for 30 mins followed by substrate addition and measured after 60 mins by fluorescence assay relative to control; format: ADME, cell-based; procedure, shortened: as §2
T5 sequence (Q16678 whole entry): T4 sequence (Q16678 whole entry)

Cytochrome P450 2C9 = Cytochrome P450 2C9 (Homo sapiens, UniProt P11712); assay: Inhibition of human recombinant CYP2C9 expressed in HEK293 cells using 3-cyano-7-ethoxycoumarin substrate substrate preincubated for 30 mins followed by substrate addition and measured after 60 mins by fluorescence assay relative to control; format: ADME, cell-based; procedure, shortened: as §2
CYP3A4 = CYP3A4 (Homo sapiens, UniProt P08684); assay: Inhibition of recombinant human CYP3A4 expressed in baker's yeast-derived microsomes (Sacchrosomes) at 10 uM using dibenzylfluorescein substrate by EROD assay relative to control; format: ADME; details: probe dibenzylfluorescein
Procedure, shortened: as §1, with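 “(Sacchrosomes). […]” for “(Sacchrosomes).”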

CYP2D6 = CYP2D6 (Homo sapiens, UniProt P10635); assay: Inhibition of recombinant human CYP2D6 expressed in baker's yeast-derived microsomes (Sacchrosomes) at 10 uM using 7-ethoxy-methyloxy-3-cyanocoumarin substrate by EROD assay relative to control; format: ADME; details: probe 7-ethoxy-methyloxy-3-cyanocoumarin
Procedure, shortened: as §1, with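 “(Sacchrosomes). […]” for “(Sacchrosomes).”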

CYP2C9 = CYP2C9 (Homo sapiens, UniProt P11712); assay: Inhibition of recombinant human CYP2C9 expressed in baker's yeast-derived microsomes (Sacchrosomes) at 10 uM using 3-cyano-7-ethoxycoumarin substrate by EROD assay relative to control; format: ADME; details: probe 3-cyano-7-ethoxycoumarin
Procedure, shortened: as §1, with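 “(Sacchrosomes). […]” for “(Sacchrosomes).”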

Cytochrome P450 1A2 = biological target: T6, Cytochrome P450 1A2 (Homo sapiens, UniProt P05177); assay: Inhibition of human recombinant CYP1A2 expressed in HEK293 cells using 3-cyano-7-ethoxycoumarin substrate preincubated for 30 mins followed by substrate addition and measured after 60 mins by fluorescence assay relative to control; format: ADME, cell-based; procedure, shortened: as §2
T6 sequence (P05177 whole entry): T3 sequence (P05177 whole entry)

Cytochrome P450 3A4 = Cytochrome P450 3A4 (Homo sapiens, UniProt P08684); assay: Inhibition of human recombinant CYP3A4 expressed in HEK293 cells using dibenzylfluorescein substrate substrate preincubated for 30 mins followed by substrate addition and measured after 60 mins by fluorescence assay relative to control; format: ADME, cell-based
Procedure, shortened: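 HEK293 cells adapted to suspension and transiently transfected with pcDNA3.1 plasmids carrying the individual CYP; 100×10^3 cells per well in triplicate. Fluorogenic substrate is then added at 5 μM and fluorescence read for 60 min.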

CYP2D6, sequence (P10635 whole entry): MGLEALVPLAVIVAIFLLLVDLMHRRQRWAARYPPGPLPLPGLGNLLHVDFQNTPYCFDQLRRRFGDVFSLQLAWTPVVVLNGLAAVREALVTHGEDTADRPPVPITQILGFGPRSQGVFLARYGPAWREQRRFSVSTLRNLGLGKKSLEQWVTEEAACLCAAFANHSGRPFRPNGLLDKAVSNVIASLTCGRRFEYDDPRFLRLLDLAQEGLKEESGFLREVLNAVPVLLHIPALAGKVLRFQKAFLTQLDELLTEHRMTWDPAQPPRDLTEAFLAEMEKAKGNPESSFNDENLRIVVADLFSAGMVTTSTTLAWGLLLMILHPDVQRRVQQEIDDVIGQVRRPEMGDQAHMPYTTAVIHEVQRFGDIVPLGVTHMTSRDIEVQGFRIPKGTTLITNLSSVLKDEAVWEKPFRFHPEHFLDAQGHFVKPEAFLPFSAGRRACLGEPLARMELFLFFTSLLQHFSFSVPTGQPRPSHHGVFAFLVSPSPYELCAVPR
Cytochrome P450 2D6, sequence (P10635 whole entry): as above
CYP3A4, sequence (P08684 whole entry): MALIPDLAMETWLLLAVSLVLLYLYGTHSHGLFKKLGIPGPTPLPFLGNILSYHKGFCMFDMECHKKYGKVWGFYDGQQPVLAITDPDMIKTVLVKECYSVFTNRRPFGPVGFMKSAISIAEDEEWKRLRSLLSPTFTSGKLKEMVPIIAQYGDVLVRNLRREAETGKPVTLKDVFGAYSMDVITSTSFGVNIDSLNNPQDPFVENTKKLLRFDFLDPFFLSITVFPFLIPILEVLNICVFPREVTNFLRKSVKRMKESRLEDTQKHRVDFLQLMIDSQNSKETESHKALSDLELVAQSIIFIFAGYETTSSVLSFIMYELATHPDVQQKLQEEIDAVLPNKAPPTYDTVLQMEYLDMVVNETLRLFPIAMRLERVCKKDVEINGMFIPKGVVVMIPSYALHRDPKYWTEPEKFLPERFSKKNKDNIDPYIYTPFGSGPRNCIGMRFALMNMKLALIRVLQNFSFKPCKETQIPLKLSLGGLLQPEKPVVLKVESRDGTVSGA
CYP2C9, sequence (P11712 whole entry): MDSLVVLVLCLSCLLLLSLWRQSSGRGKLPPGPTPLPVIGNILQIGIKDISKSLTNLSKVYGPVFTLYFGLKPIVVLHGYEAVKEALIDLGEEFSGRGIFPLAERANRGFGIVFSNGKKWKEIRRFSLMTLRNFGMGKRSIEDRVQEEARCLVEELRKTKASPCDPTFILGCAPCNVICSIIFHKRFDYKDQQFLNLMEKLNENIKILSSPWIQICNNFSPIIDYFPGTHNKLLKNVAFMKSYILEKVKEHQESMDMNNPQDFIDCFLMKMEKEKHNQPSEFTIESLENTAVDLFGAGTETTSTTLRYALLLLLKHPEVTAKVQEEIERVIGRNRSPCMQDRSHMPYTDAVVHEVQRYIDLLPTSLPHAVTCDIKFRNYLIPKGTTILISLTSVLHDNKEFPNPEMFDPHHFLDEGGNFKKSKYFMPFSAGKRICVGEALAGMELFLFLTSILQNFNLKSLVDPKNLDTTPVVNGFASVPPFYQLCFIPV
Cytochrome P450 2C9, sequence (P11712 whole entry): as above
Cytochrome P450 2C19, sequence (P33261 whole entry): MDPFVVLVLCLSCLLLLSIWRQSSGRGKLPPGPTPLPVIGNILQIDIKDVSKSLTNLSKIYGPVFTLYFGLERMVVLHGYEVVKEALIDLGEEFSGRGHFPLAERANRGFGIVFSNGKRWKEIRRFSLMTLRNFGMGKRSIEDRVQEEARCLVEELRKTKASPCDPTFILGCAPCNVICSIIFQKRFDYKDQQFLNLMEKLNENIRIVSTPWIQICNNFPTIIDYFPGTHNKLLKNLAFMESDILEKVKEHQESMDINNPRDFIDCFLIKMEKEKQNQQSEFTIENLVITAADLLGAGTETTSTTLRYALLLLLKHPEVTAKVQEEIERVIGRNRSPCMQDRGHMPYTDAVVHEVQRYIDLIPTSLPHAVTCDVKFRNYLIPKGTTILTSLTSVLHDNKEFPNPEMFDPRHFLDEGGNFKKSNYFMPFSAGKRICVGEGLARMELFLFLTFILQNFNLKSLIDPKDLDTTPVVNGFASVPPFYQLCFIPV
CYP2C19, sequence (P33261 whole entry): as above
Cytochrome P450 3A4, sequence (P08684 whole entry): as the sequence (P08684 whole entry) above

In the case of `COc1c(O)cc2oc(-c3ccc(O)cc3)cc(=O)c2c1O` [HISPIDULIN], the inhibition at 10 µM (CYP1A1 [1]) is reported as 86%.

In the case of `COc1c2occc2c(OC)c2c(=O)cc(C)oc12` [KHELLIN], the inhibition at 1 h, 10 µM (CYP1A1 [2]) is reported as 75%, the inhibition at 10 µM (CYP1A1 [1]) is reported as 92% and the IC50 (Cytochrome P450 2C19) is reported as > 10 µM. It also gave an IC50 (Cytochrome P450 1A1) of 4.02 µM, a Ki (Cytochrome P450 1A1) of 3.8 µM and an inhibition at 10 µM (CYP1A2) of 99%. For the same compound, the inhibition at 10 µM (CYP2C19) was 8%, the inhibition at 10 µM (CYP1B1) was 5% and the IC50 (Cytochrome P450 2D6) was > 10 µM. For the same compound, the IC50 (Cytochrome P450 1B1) was 34.6 µM, the IC50 (Cytochrome P450 2C9) was > 10 µM and the inhibition at 10 µM (CYP3A4) was 11%. It also gave an inhibition at 10 µM (CYP2D6) of 8%, an inhibition at 10 µM (CYP2C9) of 12% and an IC50 (Cytochrome P450 1A2) of 0.04 µM. It also gave a Ki (Cytochrome P450 1A2) of 0.031 µM.

`COc1ccc2ccc(=O)oc2c1CC=C(C)C` [OSTHOLE] gave an inhibition at 10 µM (CYP1A1 [1]) of 34%.

`CC1(C)O[C@H]1COc1c2ccoc2cc2oc(=O)ccc12` [OXYPEUCEDANIN] showed an inhibition at 10 µM (CYP1A1 [1]) of 56%.

`CC(C)=CCOc1c2occc2cc2ccc(=O)oc12` [PENTOSALEN] gave an inhibition at 10 µM (CYP1A1 [1]) of 71%.

`O=C(/C=C/C=C/c1ccc2c(c1)OCO2)N1CCCCC1` [PIPERINE] was tested, and the inhibition at 10 µM (CYP1A1 [1]) was 42%.

In the case of `CC1=CC(=O)c2c(O)cccc2C1=O` [PLUMBAGIN], the inhibition at 1 h, 10 µM (CYP1A1 [2]) is reported as 86%, the IC50 (Cytochrome P450 3A4) is reported as > 10 µM and the IC50 (Cytochrome P450 2C19) is reported as > 10 µM. For the same compound, the IC50 (Cytochrome P450 1A1) was 2.77 µM, the Ki (Cytochrome P450 1A1) was 2.56 µM and the inhibition at 10 µM (CYP1A2) was 55%. The inhibition at 10 µM (CYP2C19) was 12%, the inhibition at 10 µM (CYP1B1) was 40% and the IC50 (Cytochrome P450 2D6) was > 10 µM. For the same compound, the IC50 (Cytochrome P450 1B1) was 6.15 µM, the IC50 (Cytochrome P450 2C9) was > 10 µM and the inhibition at 10 µM (CYP3A4) was 15%. The inhibition at 10 µM (CYP2D6) was 10%, the inhibition at 10 µM (CYP2C9) was 11% and the IC50 (Cytochrome P450 1A2) was 2.46 µM. It also gave a Ki (Cytochrome P450 1A2) of 2.36 µM.

`O=c1ccc2cc3ccoc3cc2o1` [PSORALEN] showed an inhibition at 10 µM (CYP1A1 [1]) of 69%.

`COc1cc2ccc(=O)oc2c2ccoc12` [SPHONDIN] gave an inhibition at 10 µM (CYP1A1 [1]) of 67%.

`O=c1cc(-c2ccc(O)cc2)oc2c([C@@H]3O[C@H](CO)[C@@H](O)[C@H](O)[C@H]3O)c(O)cc(O)c12` [VITEXIN] was tested, and the inhibition at 10 µM (CYP1A1 [1]) was 42%.

For `CC1=C(CO)C(=O)O[C@@H]([C@@H](C)[C@H]2CC[C@H]3[C@@H]4C[C@H]5O[C@]56[C@@H](O)C=CC(=O)[C@]6(C)[C@H]4CC[C@]23C)C1` [WITHAFERIN A], the inhibition at 10 µM (CYP1A1 [1]) was 50%.
